PAFAH1B3 inh: PAFAH1B3 enzyme inhibitors, primary screen, biochemical, fluorescence polarization, human. 340,000 tested, 0.28% active. recombinant PAFAH1B3, FP-rhodamine probe. inhibition, % at 3.39 µM. Platelet-activating factor acetylhydrolase IB subunit alpha1 (Homo sapiens), Q15102;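 active = inhibition above the screen-wide average of all tested compounds plus 3 SD, cut at about 25% in these data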;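 note: 0% = enzyme with DMSO only and 100% = wells lacking PAFAH1B3 protein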
PAFAH1B2 inh: PAFAH1B2 enzyme inhibitors, primary screen, biochemical, fluorescence polarization, human; Platelet-activating factor acetylhydrolase IB subunit alpha2 (Homo sapiens), P68402; recombinant PAFAH1B2, FP-rhodamine activity probe; inhibition, % at 3.39 µM; 340,000 tested, 1.2% active; AID 492953, 2010;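 active = inhibition above the mean of all tested compounds plus 3 SD, cut at about 24% in these data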;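 note: 0% = enzyme with DMSO and 100% = wells lacking PAFAH1B2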
Target sequence (P68402 whole entry, looked up): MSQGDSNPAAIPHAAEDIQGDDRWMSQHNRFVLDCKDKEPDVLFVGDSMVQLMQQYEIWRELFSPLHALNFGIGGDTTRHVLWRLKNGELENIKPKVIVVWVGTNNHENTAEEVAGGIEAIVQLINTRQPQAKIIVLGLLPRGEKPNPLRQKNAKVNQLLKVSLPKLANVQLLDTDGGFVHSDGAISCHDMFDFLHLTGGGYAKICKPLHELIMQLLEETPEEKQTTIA
mABHD4 FP: ABHD4 inhibitors, primary screen, biochemical, fluorescence polarization, mouse; purified mABHD4, FP-Rh probe fluorescence polarization; inhibition, % at 8.92 µM; AID 720543, 2013; (Lyso)-N-acylphosphatidylethanolamine lipase (Mus musculus), Q8VD66; 370,000 tested, 0.54% active;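 active = inhibition exceeding the mean over every tested compound plus 3 SD, cut at about 30% in these data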;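 note: 0% = plate median of compound wells and 100% = S159A mutant with DMSO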
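Material: mouse ABHD4 enzyme, wild type; Benchmarks: S159A mutant high control, sample median low control; Buffer or medium: HEPES pH 7.0, NaCl, Pluronic buffer; Signal: fluorescence polarization; Read-out: percent inhibition of probe binding, normalized to plate controls; Timing: pre-incubation 45 min, probe exposure 60 min, at 25 °C; Dosing: 8.92 µM, single dose.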
pPAFAH FP inh: pPAFAH enzyme inhibitors, primary screen, biochemical, fluorescence polarization, human | Platelet-activating factor acetylhydrolase (Homo sapiens), Q13093 | recombinant pPAFAH, FP-rhodamine probe fluorescence polarization | inhibition, % at 3.39 µM | 330,000 tested, 1.5% active;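 active = inhibition above the mean inhibition across the screen plus 3 SD, cut at about 25% in these data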;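 note: inhibitors block binding of the rhodamine activity-based probe so polarization drops; 0% = enzyme with DMSO and 100% = wells lacking pPAFAH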
Target sequence (Q13093 whole entry, looked up): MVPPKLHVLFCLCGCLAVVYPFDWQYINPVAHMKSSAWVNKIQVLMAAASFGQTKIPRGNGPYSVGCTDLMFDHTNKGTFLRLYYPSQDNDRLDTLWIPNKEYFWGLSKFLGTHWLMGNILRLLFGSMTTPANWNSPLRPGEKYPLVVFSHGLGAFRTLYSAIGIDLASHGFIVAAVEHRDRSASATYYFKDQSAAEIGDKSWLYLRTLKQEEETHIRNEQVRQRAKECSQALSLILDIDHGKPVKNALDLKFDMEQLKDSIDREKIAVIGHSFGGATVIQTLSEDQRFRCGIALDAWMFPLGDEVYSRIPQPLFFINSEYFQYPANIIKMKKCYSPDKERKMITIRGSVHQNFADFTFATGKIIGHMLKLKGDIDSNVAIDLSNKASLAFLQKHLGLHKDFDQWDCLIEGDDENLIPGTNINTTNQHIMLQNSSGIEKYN
HTRA1 inh: HTRA1 serine protease inhibitors, primary screen, biochemical, fluorescence polarization, HTS. Q92743. inhibition, % at 5.96 µM. 340,000 tested, 0.5% active. recombinant HTRA1, FP-rhodamine activity-based probe; in the data active = inhibition above about 36%;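 note: 0% = enzyme with DMSO and 100% = wells lacking enzyme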
PAFAH2 FP inh: PAFAH2 enzyme inhibitors, primary screen, biochemical, fluorescence polarization, human; 340,000 tested, 0.99% active; inhibition, % at 3.39 µM; Platelet-activating factor acetylhydrolase 2, cytoplasmic (Homo sapiens), Q99487; recombinant PAFAH2, FP-rhodamine activity probe; AID 492956, 2010;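 active = inhibition above the mean over all tested compounds plus 3 SD, cut at about 30% in these data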;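 note: inhibitors block probe labeling of enzyme so polarization drops; 0% = enzyme with DMSO and 100% = wells lacking PAFAH2 protein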
The depositor's hits bear a star; · = not tested or not shown. The list is not random: actives were taken first. Their share in the collection is about 2.8%.

SMILES	PAFAH1B3 inh	PAFAH1B2 inh	mABHD4 FP	pPAFAH FP inh	HTRA1 inh	PAFAH2 FP inh
O=C(COC(=O)c1ccc(Cl)c(Cl)c1)NC1CCCC1	9.1	5.0	4.4	34.2*	-1.1	57.8*
O=C(NCCc1c[nH]c2ccccc12)OCc1cn(Cc2ccc(F)c(F)c2)nn1	·	·	-3.0	·	·	·
CCOc1ccc(N2CSC3=C(C#N)C(c4ccco4)CC(=O)N3C2)cc1 (configuration not stated)	4.9	-4.7	19.4	47.7*	1.7	6.5
CC1(C)C=C2C(N(Cc3ccc4c(c3)OCO4)C(=N)N2C(=O)OCc2ccccc2)n2c(=O)n(-c3ccccc3)c(=O)n21 (configuration not stated)	·	·	-5.4	·	·	·
O=S1(=O)c2ccc(Br)cc2OC[C@H](Cc2ccccc2)N1Cc1cn(CCC2OCCCO2)nn1	·	·	-2.3	·	·	·
O=S(=O)(c1ccccc1Br)N(Cc1cn(CC2CCCCC2)nn1)C1CC1	·	·	9.6	·	·	·
O=C(N/N=C/c1cc(Cl)cc([N+](=O)[O-])c1O)c1cc(-c2ccccn2)nc2ccccc12	2.2	2.8	·	26.7*	25.6	5.7
O=c1cc(-c2ccc(O)cc2)oc2cc(O)cc(O)c12	12.4	1.1	-24.9	1.7	-8.6	-1.0
Cc1ccc(NC(=O)OCCN2CCN(S(=O)(=O)c3ccc(C)cc3)CCC2=O)cc1	9.0	28.7*	5.2	10.9	3.1	2.8
O=C(NCCS(=O)(=O)c1ccc(Br)cc1)c1ccc(Cl)cc1	-1.9	28.3*	3.7	5.4	0.3	4.7
NS(=O)(=O)c1cccc(NC(=O)CC23CC4CC(C2)CC(CC(=O)Nc2cccc(S(N)(=O)=O)c2)(C4)C3)c1	6.9	35.7*	-4.9	6.0	-8.0	-4.3
CC1(C)CC2CC(C)(CN2C(=O)COC(=O)c2ccc(O)cc2O)C1 (configuration not stated)	3.4	25.4*	7.9	7.0	7.7	-5.4
CS(=O)(=O)c1ccc2c(c1)sc1nc(=O)c(/C=C3/C=CC(=O)C(O)=C3)c(N)n12	28.3*	53.4*	14.6	20.5	19.9	58.5*
Brc1cc2c(cc1Br)OCCOCCOCCOCCO2	7.7	1.3	-0.4	3.9	1.8	-0.7
CN1CCN(C(=O)c2ccc(S(=O)(=O)Nc3ccccc3)cc2)CC1	1.0	5.0	1.2	25.3*	2.6	1.7
Cc1cccc(N2C(S)=C(C#N)C(=O)NC2c2cccs2)c1 (configuration not stated)	6.6	29.9*	2.7	2.2	7.0	3.0
Fc1ccc(-c2cc(C(F)(F)C(F)F)[nH]n2)cc1	·	·	-8.5	25.2*	·	·
CN(C)C(=O)COC(=O)c1ccccc1Nc1ccc(SC(F)F)cc1	9.5	4.1	-29.5	25.8*	-14.3	5.6
CCCC[C@@H]1C(=O)N2N=Cc3cc(C)c(C)cc3[C@H]2N2N=Cc3cc(C)c(C)cc3[C@@H]12	·	·	-11.9	·	·	·
O=C(NCc1ccc(Cl)cc1)C(=O)NCC1OCCN1S(=O)(=O)c1cc(F)ccc1F (configuration not stated)	-0.4	30.0*	4.1	11.3	-5.9	3.4
CCn1c(Cc2cccs2)nnc1SCC(=O)Nc1ccc(OCc2ccccc2)cc1	·	·	-5.8	·	·	·
O=S(=O)(NCC(c1ccc2c(c1)OCO2)N1CCOCC1)c1ccc(Br)cc1 (configuration not stated)	3.0	25.1*	1.0	8.3	13.0	-1.7
CC1(C)OC(C)(C)C(=N/O)/C1=N\N	·	·	2.9	·	·	·
CCn1nc(NS(=O)(=O)c2cccc3nonc23)c2cc3ccc(C)cc3nc21	-4.1	-2.3	·	9.6	8.2	6.0
O=C(NCCN1CCOCC1)c1cccc(S(=O)(=O)Nc2ccc(Br)cc2)c1	-2.7	1.0	-5.8	33.7*	-5.6	5.4
SMILES	PAFAH1B3 inh	PAFAH1B2 inh	mABHD4 FP	pPAFAH FP inh	HTRA1 inh	PAFAH2 FP inh
C=C(C)COc1ccc2c(C)c(CC(=O)N3C[C@H]4C[C@@H](C3)c3cccc(=O)n3C4)c(=O)oc2c1	4.4	4.3	0.7	4.7	2.8	4.8
CC(C)(C)c1ccc(S(=O)(=O)N2CCCC(C(=O)NCCN3CCC(Cc4ccccc4)CC3)C2)cc1 (configuration not stated)	·	·	12.7	·	·	·
CCOc1ccccc1-c1c2cc(O)c(=O)cc-2oc2cc(O)c(O)cc12	119.3*	112.4*	·	·	85.1*	126.8*
Cc1ccc(C(=O)N/N=C/c2ccc(-c3ccc(Br)cc3[N+](=O)[O-])o2)o1	3.5	7.1	15.4	26.4*	10.4	8.8
O=c1c(OC2OC(CO)C(O)C(O)C2O)c(-c2ccc(O)c(O)c2)oc2cc(O)cc(O)c12 (configuration not stated)	46.0*	2.9	15.4	28.5*	27.0	-6.9
O=C(COC(=O)CNC(=O)c1ccc(F)cc1)Nc1cccc(S(=O)(=O)N2CCCC2)c1	11.6	5.6	0.6	6.5	-0.7	4.9
O=C1c2ccccc2-c2ccc(C(=O)N3CCOCC3)cc21	-0.4	-1.5	4.0	7.4	-2.0	8.4
CCCCNC(=O)C[C@H]1C[C@@]2(C(=O)OC)C(=C[C@H](C3CCCC3)O[C@@H]2C)N(Cc2ccc(Cl)cc2Cl)C1=O	·	·	-9.3	·	·	·
O=C(COC(=O)c1ccccn1)NCc1cccc(Cl)c1	2.6	-0.3	1.6	·	-6.8	5.9
COc1ccc(/C=C2\SC(=S)N(CCCC(=O)NNC(=O)c3ccccc3O)C2=O)cc1	2.9	4.5	6.0	15.0	32.5	4.9
CN1[C@H](Cc2ccccc2)COc2cc(N3CCCC3)ccc2S1(=O)=O	·	·	-10.9	·	·	·
O=C(Nc1ccc(Cl)cc1)Nc1nnc(-c2ccncc2)s1	7.6	-3.3	-3.5	1.0	-4.6	4.0
CC(=O)Nc1ccc(NC(=O)C(C)OC(=O)C(C)SCC(=O)Nc2ccc(F)cc2)cc1 (configuration not stated)	6.4	-1.5	-0.5	3.3	-10.2	4.4
CN1C(=O)c2cc(NC(=O)Nc3ccccc3)ccc2OC[C@H]2O[C@@H](CC(=O)N[C@H]3CCN(Cc4ccccc4)C3)CC[C@@H]21	·	·	8.0	·	·	·
COc1ccc(C(=O)COC(=O)c2ccc(NC(C)=O)cc2)cc1[N+](=O)[O-]	2.9	-0.3	5.2	3.1	4.8	12.1
COC(=O)c1cc(NC(=O)c2cccc(C(F)(F)F)c2)c(=O)oc1C/C=N/OCc1cccc(Cl)c1Cl	-3.4	-2.3	-9.3	27.2*	-28.5	-19.3
COc1ccc(-n2c(SCC(=O)NCC3CCCO3)nnc2-c2ccncc2)cc1 (configuration not stated)	·	·	3.9	·	·	·
CCc1ccc(/C=C2\Oc3cc(OC(=O)N4CCOCC4)ccc3C2=O)cc1	8.7	3.4	21.1	26.3*	3.8	3.0
CSC1=NSC2=NC(=O)/C(=C/c3coc4ccc(O)cc4c3=O)C(=N)N12	10.8	18.4	-12.4	29.5*	16.8	12.3
O=C1NN(c2ccc(Cl)cc2)C(=O)/C1=C\c1ccc(-c2cccc(C(=O)O)c2)o1	27.0*	20.8	23.2	·	4.6	36.1*

High-throughput results: PubChem BioAssay, The Scripps Research Institute Molecular Screening Center
